MLLE-PAM2 inh: inhibitors of PABP1 MLLE–PAM2 peptide binding, primary screen, biochemical, fluorescence polarization, FITC-PAM2, GST-MLLE; AID 588489, 2011; inhibition, % at 20 µM; Polyadenylate-binding protein 1 (Homo sapiens), P11940; 360,000 compounds, 0.36% hits; in the data active = inhibition above about 35%, passing the limit was not always enough;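 also: plate controls were DMSO wells with GST-MLLE for no effect and wells lacking GST-MLLE protein for full effect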
PABP FP inh: PABP poly(A) RNA binding inhibitors, primary screen, biochemical, fluorescence polarization, uHTS | AID 2014, 2009 | 290,000 compounds, 1% hits | inhibition, % at 35 µM | Polyadenylate-binding protein 1 (Homo sapiens), P11940;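 also: calls also rest on retests at 20 µM and on dose response follow-up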
eIF4H inh: human eIF4H binding inhibitors, primary screen, translation initiation inhibitor project, biochemical, uHTS, fluorescence polarization; Eukaryotic translation initiation factor 4H (Homo sapiens), Q15056; inhibition, % at 35 µM; 290,000 compounds, 0.94% hits; eIF4H fluorescence polarization binding assay;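 also: calls also rest on retests at 20 µM and on dose response follow-up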
SKN-1 inh: suppressors of acrylamide-induced Pgst-4::GFP reporter in worms, primary screen, SKN-1 inhibitor project, whole organism, uHTS, GFP/RFP fluorescence ratio, strain VP596; C. elegans VP596 Pgst-4::GFP/RFP ratio, 24 h; inhibition, % at 21.8 µM; 360,000 compounds, 0.49% hits; AID 624304, 2012;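 active = interference check ratio from 0.5 to 1.5 plus GFP to RFP signal ratio inhibition reaching or exceeding a fixed threshold, cut at about 30% in these data, passing the limit was not always enough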
MT1-MMP act inh: blockers of MT1-MMP proenzyme processing, primary screen, HT1080 RFP-PRO-GFP cells, GFP/RFP fluorescence; Matrix metalloproteinase-14 (Homo sapiens), P50281; GFP/RFP ratio fluorescence, overnight; percent of plate control window, DMSO zero; GFP/RFP ratio change, % at 20 µM; 360,000 compounds, 0.061% hits;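 active = GFP/RFP ratio change of at least 30% with cell ATP level not reduced by more than half and red fluorescence within 50% of control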
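Assay system: HT1080 cells carrying an RFP-PRO-GFP reporter | Dosing: Single dose of 20 µM compound, 1% DMSO final | Incubation: Cells overnight before dosing, compound overnight, 37 °C, 5% CO2 | Evaluation: GFP/RFP fluorescence ratio | Control set: DMSO and RFP-L50D-GFP cell wells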
Starred values were filed as active, the others as inactive; ? = inconclusive; · = no result shown; + = active, no number. An excerpt weighted towards active compounds, which were near 1.7% of everything screened. Unless noted, no rule for the calls is given here.

SMILES | MLLE-PAM2 inh | PABP FP inh | eIF4H inh | SKN-1 inh | MT1-MMP act inh
C/C(=N/N=C(\C)c1ccccc1O)c1ccccc1O | -12 | 66* | 86 | 4 | -7
COC(=O)c1[nH]c2ccccc2c1NC(=O)/C=C/c1ccc2c(c1)OCO2 | 10 | 120* | -12 | 9 | 4
Cc1cc(=O)oc(C)c1C(=O)Nc1ccc2ncccc2c1 | 42 | 119 | 125* | -17 | -106
O=[N+]([O-])c1cc(/C=N/Nc2nc3ccccc3[nH]2)c(O)cc1O | · | 8.4* | 80* | · | ·
[O-]/[N+](=C\c1ccco1)c1ccc(Cl)cc1 | 17 | 5 | -6 | 36* | -2
COc1cccc(N=Nc2c(=O)[nH]n3c(C)cc(C)nc23)c1 | -3 | -8 | -3 | 16 | 22
O=C(CNS(=O)(=O)c1ccc(Br)cc1)OCc1cc(=O)n2cc(Br)ccc2n1 | · | 0 | 71 | · | ·
C/C=C/c1ccc(OCCCNCC(C)O)c(OC)c1 (stereo not given) | 12 | -14 | -3 | 27 | 2
Cc1ccc(NCC(=O)Nc2cccc(F)c2)cc1S(=O)(=O)N1CCCCCC1 | 2 | 0 | -7 | 11 | -5
O=C(C1=NN(c2ccccc2)C2C(=O)N(c3ccc(Cl)cc3)C(=O)C12)c1ccccc1 (stereo not given) | 13 | 1 | ? | 6 | -87
CC(C)(Oc1ccc(Cl)cc1)C(=O)NCc1ccc(S(N)(=O)=O)cc1 | -1 | -8 | 66* | -13 | -2
Cc1ccc(NC(=O)COc2ccccc2)cc1Cl | 4 | 4 | 2 | 19 | -3
COc1ccc(C2=NN(C(=O)CCCC(=O)O)C(c3cn(-c4ccccc4)nc3-c3ccccc3)C2)cc1 (stereo not given) | -7 | 1 | 74* | 9 | 15
O=[N+]([O-])c1ccc(N=Cc2sc3ccccc3c2O)cc1 | -56 | 10 | 41 | -3 | 0
Fc1ccc(CSc2nsc(SCc3ccc(F)cc3)n2)cc1 | 15 | 3 | 3 | 1 | 4
Oc1c(C=Nc2ccccc2Cl)[nH]c2ccccc12 | 43* | 5 | -3 | 1 | -34
CCc1nn(C)c2c(=O)c(=O)c2n(C)[nH]1 | 23 | 58* | 99* | 3 | -2
COc1cccc(C(=O)NCc2ccc3[nH]c(C)cc3c2)c1 | 38* | 5 | 6 | 9 | 21
Oc1c(Cl)cc(Cl)cc1C=Nc1ccc2c(c1)OCCO2 | -46 | 51* | 16* | -4 | -1
OC(c1cccc(Cl)c1)c1nc(-c2ccoc2)cs1 (stereo not given) | 2 | · | · | -7 | -2
C=CCn1c(=O)c(C(=O)NC2CC2)c(O)c2cc(OC)c(OC)cc21 | 9 | 4 | -2 | 4 | 2
COc1ccc2nc3cc(Cl)ccc3c(C#N)c2c1 | 54* | 34 | 32 | -1 | -7
O=C1CCCC(O)=C1Sc1ccccc1C(=O)O | 9 | 51 | 87* | -2 | 2
O=C(CCS(=O)(=O)c1ccc(Br)cc1)NC1CCCCCC1 | -7 | 10 | 64* | 19 | 3
Cc1nnc(SCC(=O)Nc2sccc2C#N)n1Cc1ccccc1 | -12 | 70* | 29* | -5 | -4
SMILES | MLLE-PAM2 inh | PABP FP inh | eIF4H inh | SKN-1 inh | MT1-MMP act inh
COc1ccc(Cc2nnc(SCC(=O)NC3(C#N)CCCCC3)n2N)cc1 | -25 | · | · | -13 | -3
COc1cccc(/C=N/NC(=O)c2ccc(N3CCCC3=O)cc2)c1 | 5 | -8 | -4 | 2 | -4
CC(=O)c1c2c3c(c(Br)ccc3n(C)c1=O)C(=O)c1ccccc1-2 | 59* | · | · | 25 | -19
COc1cc(OC)cc(C(=O)N2CCN(C(=O)c3cccnc3)CC2)c1 | -1 | 3 | 8 | -1 | -1
C=CS(=O)(=O)N(Cc1ccccc1Br)[C@H](CO)CC(C)C | 7 | · | · | 6 | 0
CN1C(=O)CON=C1c1cccc2ccccc12 | 10 | · | · | 8 | 7
Cn1c(SCC(=O)NC(=O)NCc2ccco2)nnc1-c1ccccc1 | 0 | 37* | 92* | -4 | -1
O=C(O)c1ccc(-c2cccc([N+](=O)[O-])c2)o1 | -2 | 68 | 4 | 1 | 2
COCCCNC(=O)c1cc2cc(Br)ccc2oc1=O | -16 | 2 | 1 | 0 | 0
O=c1c2ccccc2c(C=Nc2ccccc2O)c(O)n1-c1nccs1 | -67 | 88* | 116 | -6 | -29
Cc1ccc(N=Nc2c(C)[nH]n(C(N)=S)c2=O)cc1C | 26 | -7 | 0 | -4 | 13
CCOc1ccc(NC(=O)CN(C)C(=O)c2cc3c(s2)CCCCC3)cc1OCC | 6 | · | · | -2 | 2
Cc1cccn2c(=O)c(/C=C3\SC(=S)NC3=O)c(NCCCN3CCOCC3)nc12 | -120 | 25 | ? | 52* | -54
N#Cc1c(Nc2cccc(F)c2)sc2c(O)cc(=O)[nH]c12 | -84 | + | 56* | 20 | -10
CCC(C)N(C(=O)Cn1c(=O)cnc2ccccc21)C1CCS(=O)(=O)C1 (stereo not given) | -1 | · | · | -8 | 4
COc1ccc(C(CNC(=O)/C=C/c2c(Cl)nc3ccccn23)N(C)C)cc1 (stereo not given) | -1 | 66* | 7.6* | -4 | -2
COc1ccccc1CCNC(=O)c1ccc2nc[nH]c2c1 | -1 | 16 | 38 | -3 | 2
CCN(CC)C(=O)Oc1nnc(SC(C)C)n1-c1ccc(Cl)cc1 | -5 | 3 | -2 | -3 | 0
CCOc1ccc(/C=N/OCC(=O)Nc2ccc(OCc3ccccc3)cc2)cc1OC | -42 | 32 | -7 | 4 | ·
N/C(=N\OC(=O)CSc1ccccc1)c1ccc([N+](=O)[O-])cc1 | 41* | -3 | 3 | 54* | 1
Cc1ccc(NC(=O)CN(C)CC(=O)Nc2ccccc2Oc2ccccc2)cc1 | -5 | -10 | -1 | 7 | 0
Cc1ccc2c(c1)-c1c(ssc1=S)C(C)(C)N2C(=O)CSc1nncn1C | 25 | 56* | 2.4* | -6 | -2

From PubChem
